The subject of the experiment is E. coli V66 Hfr conjugational recombination, colony counts. Nature of the experiment: RecBCD-driven recombination inhibition in E. coli, late-stage follow-up, counter-screen for AddAB inhibitor project, V66 E. coli, colony formation, powder samples, 100 µM (AID 623919). The settings on record: at 100 µM; active compounds read high. A digest of the protocol:
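Material: E. coli V66 recipient with Hfr donor / Times: 1 h recipient growth with compound, then 30 min mating / Probe or stimulus: Hfr donor, 1:10 donor-to-recipient / Compound dosing: single 100 µM dose / Medium: LB broth / Signal: differential plating colony counts / Control set: DMSO-only culture / Replicates: duplicates / Read-out basis: fold reduction in recombinant frequency versus DMSO, viability-adjusted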
On the technique in general: The purpose of a counterscreen is to sort out artefacts and off-target activity.

Our source for the fold reduction of recombination values is PubChem BioAssay AID623919 (The Scripps Research Institute Molecular Screening Center, 2012).

Calls of active or inactive are those of the source.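 How the source made its calls: active means recombination in E. coli crosses cut more than 4-fold against the solvent-only control; inactive means cut of 4-fold or less.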

Regarding `CCn1cc(C(=O)O)c(=O)c2cnc(N3CCN(C(=S)Nc4ccc5c(c4)OCO5)CC3)nc21`, the fold reduction of recombination was 1 (inactive).
With `CCn1cc(C(=O)O)c(=O)c2cnc(N3CCN(C(=S)Nc4ccccc4)CC3)nc21` the figure was 1 (inactive).
With `C=CCNC(=S)N1CCN(c2ncc3c(=O)c(C(=O)O)cn(CC)c3n2)CC1` the figure was 1.5 (inactive); with `CC1(C)Cc2c(sc(NC(=O)c3ccco3)c2C#N)CO1`, 2 (inactive); with `CCn1cc(C(=O)O)c(=O)c2cnc(N3CCN(C(=S)Nc4ccccc4C)CC3)nc21`, 1 (inactive).
With `CCn1cc(C(=O)O)c(=O)c2cnc(N3CCNCC3)nc21` the figure was 50.
For `CC(=O)Nc1ccc2nc(NC(=O)c3ccc([N+](=O)[O-])o3)sc2c1`, the fold reduction of recombination is 2 (inactive).
For the compound `CCn1cc(C(=O)O)c(=O)c2cnc(N3CCN(C(=S)NC(=O)c4ccccc4Cl)CC3)nc21`, the fold reduction of recombination is 2 (inactive).
With `CCn1cc(C(=O)O)c(=O)c2cnc(N3CCN(C(=S)Nc4ccccc4Cl)CC3)nc21` the figure was 1 (inactive).
With `CCn1cc(C(=O)O)c(=O)c2cc(F)c(N3CCN(C(=S)Nc4cccc(C(F)(F)F)c4)CC3)cc21` the figure was 350; with `O=C(Nc1cccc(NC(=O)c2ccccc2Cl)c1)c1ccc([N+](=O)[O-])o1`, 2 (inactive); with `N#Cc1c(NC(=O)c2cccc(F)c2)sc2c1CCCC2`, 1 (inactive).
For the compound `O=C(Nc1ncccn1)c1ccc([N+](=O)[O-])o1`, the fold reduction of recombination was 20.
As for `CCn1cc(C(=O)O)c(=O)c2cnc(N3CCN(C(=S)Nc4ccccc4F)CC3)nc21`, the fold reduction of recombination is 2 (inactive).
With `CCn1cc(C(=O)O)c(=O)c2cnc(N3CCN(C(=S)NC)CC3)nc21` the figure was 1 (inactive).
Turning to `Cc1ccc2nc(/C(C#N)=C\c3ccc([N+](=O)[O-])o3)[nH]c2c1`, the fold reduction of recombination was 3 (inactive).
Take `N#Cc1c(NC(=O)c2ccc(-c3ccccc3[N+](=O)[O-])o2)sc2c1CCCC2`: the fold reduction of recombination is 1 (inactive).
With `CCn1cc(C(=O)O)c(=O)c2cnc(N3CCN(C(=O)Nc4ccccc4)CC3)nc21` the figure was 1 (inactive).
With `Cc1ccc(C(=O)Nc2sc3c(c2C#N)CCC3)o1` the figure was 2 (inactive).
With `N#Cc1c(NC(=O)c2ccccc2C(=O)O)sc2c1CCCC2` the figure was 1 (inactive).
`N#Cc1c(NC(=O)c2ccccc2)sc2c1CCC2`: the fold reduction of recombination is 1 (inactive).
Regarding `CCn1cc(C(=O)O)c(=O)c2cnc(N3CCN(C(=S)Nc4cccc(C(F)(F)F)c4)CC3)nc21`, the fold reduction of recombination was 6.
With `N#Cc1c(NC(=O)C2CC=CCC2C(=O)O)sc2c1CCC2` (stereo not drawn) the figure was 1 (inactive); with `O=C(NCc1cccnc1)c1ccc([N+](=O)[O-])o1`, 18.5; with `Cc1sc(NC(=O)c2ccc(Br)o2)c(C#N)c1C`, 1.5 (inactive).
With `CC1CCc2c(sc(NC(=O)c3ccc([N+](=O)[O-])o3)c2C#N)C1` (stereo not drawn) the figure was 2 (inactive); with `O=C(OCC(=O)c1cccs1)c1ccc([N+](=O)[O-])o1`, 2.1 (inactive).
Consider `CCn1cc(C(=O)O)c(=O)c2cnc(N3CCN(C(=S)Nc4ccccc4OC)CC3)nc21`, for which the fold reduction of recombination is 1.5 (inactive).
With `NC(=O)c1ccsc1NC(=O)COC(=O)c1ccc([N+](=O)[O-])o1` the figure was 1.6 (inactive); with `CCn1cc(C(=O)O)c(=O)c2cnc(N3CCN(C(=S)NC4CC5CCC4C5)CC3)nc21` (stereo not drawn), 1 (inactive).
To `CCn1cc(C(=O)O)c(=O)c2cnc(N3CCN(C(=S)NC(=O)c4ccco4)CC3)nc21` belongs 1 (inactive); to `C=CCn1c(Sc2ncc([N+](=O)[O-])s2)n[nH]c1=O`, 900.
To `N#Cc1c(NC(=O)c2ccc([N+](=O)[O-])o2)sc2c1CCC2` belongs 3 (inactive); to `CCn1cc(C(=O)O)c(=O)c2cnc(N3CCN(C(=S)Nc4ccc(F)cc4)CC3)nc21`, 1 (inactive); to `CC1CCc2c(sc(NC(=O)c3ccc([N+](=O)[O-])o3)c2N)C1` (stereo not drawn), 2 (inactive).
For `N#Cc1c(NC(=O)c2cnccn2)sc2c1CCCC2`, the fold reduction of recombination was 1 (inactive).
To `N#Cc1c(NC(=O)c2ccc([N+](=O)[O-])o2)sc2c1CCCC2` belongs 1 (inactive); to `Cc1cccnc1NC(=O)c1ccc([N+](=O)[O-])o1`, 3 (inactive).
For `CCn1cc(C(=O)O)c(=O)c2cnc(N3CCN(C(=S)NC(=O)c4cccnc4)CC3)nc21`, the fold reduction of recombination was 1 (inactive).
Take `CCn1cc(C(=O)O)c(=O)c2cnc(N3CCN(C(=S)Nc4ccc(Cl)cc4)CC3)nc21`: the fold reduction of recombination is 1 (inactive).
`CCn1cc(C(=O)O)c(=O)c2cnc(N3CCN(C(=S)NCc4ccccc4)CC3)nc21`: the fold reduction of recombination was 1 (inactive).
To `Cc1ccc(C(=O)Nc2sc3c(c2C#N)CCCCC3)o1` belongs 3 (inactive); to `CCn1cc(C(=O)O)c(=O)c2cnc(N3CCN(C(=S)NC(C)c4ccccc4)CC3)nc21` (stereo not drawn), 1.5 (inactive); to `Nc1c(NC(=O)c2ccc([N+](=O)[O-])o2)sc2c1CCCC2`, 1 (inactive).
On to `CCn1cc(C(=O)O)c(=O)c2cnc(N3CCN(C(=S)Nc4ccc5c(c4)OCCO5)CC3)nc21`, for which the fold reduction of recombination is 1 (inactive).
With `N#Cc1c(NC(=O)c2ccco2)sc2c1CCC2` the figure was 1 (inactive).
With `CCn1cc(C(=O)O)c(=O)c2cnc(N3CCN(C(=S)NC(=O)c4cccc(C)c4)CC3)nc21` the figure was 1 (inactive); with `O=C(Nc1ccc(N2CCOCC2)cc1)c1ccc([N+](=O)[O-])o1`, 2 (inactive).
